Laboratory results reported in ChEMBL document CHEMBL1128480 (J Med Chem, 1995).

How the values were obtained:
[1] = species: Rattus norvegicus; experiment: Effect on [3H]sradipine binding to rat heart.
Outline: (§1)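 Sprague Dawley rat ventricle microsomes were prepared in 50 mM Tris with PMSF (pH 7.4), with a final 100 000g spin. Membranes (0.3 mg protein/mL) were preincubated 5 min with compound (10⁻⁶–10⁻¹¹ M), then given 0.2 nM [³H]-(+)-methylisradipine with 0.5 mM CaCl₂ for 60 min at room temperature. Filter-bound label was counted. Nonspecific binding was taken from 1 μM isradipine. Experiments were repeated 2–3 times in triplicate, with LIGAND analysis.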

[2] = Concentration displacing [3H]sradipine binding to rat heart.; outline: as §1
[3] = species: Cavia porcellus; experiment: Concentration displacing [3H]-sradipine binding to guinea pig ileum.
Outline: (§2)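 Guinea pig ileal longitudinal-muscle microsomes were prepared in 50 mM Tris with PMSF (pH 7.0) and spun down at 45 000g. Membranes (0.3 mg protein/mL) were preincubated 5 min with compound (10⁻⁶–10⁻¹¹ M), then incubated 60 min at room temperature with 0.2 nM [³H]-(+)-methylisradipine and 0.5 mM CaCl₂. Samples were filtered and counted. Nonspecific binding was set with 1 μM isradipine. Runs were 2–3 times in triplicate, analysed with LIGAND.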

[4] = species: Rattus norvegicus; experiment: Effect on [3H]sradipine binding to rat brain; assay type: tissue-based
Outline: (§3)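 Whole Sprague Dawley rat brain was homogenized in 25 mM HEPES/NaOH with 0.32 M sucrose and 0.1 mM PMSF (pH 7.4), and pellets were collected by centrifugation. Microsomes (0.3 mg protein/mL) received compound (10⁻⁶–10⁻¹¹ M) for a 5-min preincubation. Then 0.2 nM [³H]-(+)-methylisradipine was added with 0.5 mM CaCl₂, for 60 min at room temperature, followed by filtration and scintillation counting. Nonspecific binding was defined with 1 μM isradipine. Runs were 2–3 times in triplicate, fitted with LIGAND.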

[5] = species: Cavia porcellus; experiment: Effect on [3H]sradipine binding to guinea pig ileum.; outline: as §2
[6] = Concentration inhibiting [3H]sradipine binding to rat brain.; assay type: tissue-based; outline: as §3
[7] = species: Rattus norvegicus; experiment: Effect on [3H]sradipine binding to rat brain.; assay type: tissue-based; outline: as §3
[8] = Concentration displacing [3H]sradipine binding to rat brain.; assay type: tissue-based; outline: as §3
[9] = Concentration displacing [3H]-sradipine binding to rat brain; assay type: tissue-based; outline: as §3

Bmax [1] | Ki [2] | Bmax [4] | Ki [6] | Bmax [7] | Ki [8] | Ki [9] | SMILES | Ki [3] | Bmax [5]
65.3 fmol/mg | 13 nM | 77.2 fmol/mg | 18.1 nM | – | – | – | COC(=O)C1=C(C)NC(C)=C(C(=O)OC[C@@H]2CCCO2)[C@@H]1c1ccccc1[N+](=O)[O-] (stereo in doubt) | 24.8 nM | 261 fmol/mg
74.9 fmol/mg | 0.6 nM | – | – | 74.9 fmol/mg | 0.58 nM | – | CO/C(O)=C1\C(C)=NC(C)=C(C(=O)OC[C@@H]2CCCO2)[C@H]1c1ccccc1[N+](=O)[O-] | 0.96 nM | 299 fmol/mg
81.4 fmol/mg | 5.95 nM | 79.1 fmol/mg | – | – | – | 17.7 nM | CO/C(O)=C1\C(C)=NC(C)=C(C(=O)OC[C@H]2CCCO2)[C@@H]1c1ccccc1[N+](=O)[O-] | 11.1 nM | 250 fmol/mg
84.7 fM/mg | 1 nM | – | – | 79.7 fmol/mg | – | 0.67 nM | COC(=O)C1=C(C)NC(C)=C(C(=O)OC[C@H]2CCCO2)[C@H]1c1ccccc1[N+](=O)[O-] (stereo in doubt) | 2.04 nM | 269 fmol/mg
